# Experimental data taken from ChEMBL document CHEMBL1268976, “Stereocontrolled facile synthesis and antimicrobial activity of oximes and oxime ethers of diversely substituted bispidines” (2010).
# Legend:
# Type in all cases: functional
# Bacillus subtilis = assay: Antibacterial activity against Bacillus subtilis by broth microdilution method
# Procedure, shortened: (§1)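 In vitro broth microdilution following the NCCLS standard for bacteria (M7-A5). The test panel was Bacillus subtilis, Staphylococcus aureus, Klebsiella pneumoniae and Pseudomonas aeruginosa.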
# Staphylococcus aureus = assay: Antibacterial activity against Staphylococcus aureus by broth microdilution method; procedure, shortened: as §1
# Klebsiella pneumoniae = assay: Antibacterial activity against Klebsiella pneumoniae by broth microdilution method; procedure, shortened: as §1
# Pseudomonas aeruginosa = assay: Antibacterial activity against Pseudomonas aeruginosa by broth microdilution method; procedure, shortened: as §1
# Candida albicans = assay: Antifungal activity against Candida albicans by broth microdilution method
# Procedure, shortened: (§2)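 Fungal panel of Candida albicans, Candida parapsilosis, Aspergillus niger and Cryptococcus neoformans, tested in vitro by standard NCCLS broth microdilution. The yeast susceptibility reference cited is M27-A.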
# Candida parapsilosis = assay: Antifungal activity against Candida parapsilosis by broth microdilution method; conditions: Lodderomyces parapsilosis; procedure, shortened: as §2
# Aspergillus niger = assay: Antifungal activity against Aspergillus niger by broth microdilution method; procedure, shortened: as §2
# Cryptococcus neoformans = assay: Antimicrobial activity against Cryptococcus neoformans by broth microdilution method; procedure, shortened: as §2
Compound,MIC90 (Bacillus subtilis) [µg/mL],MIC90 (Staphylococcus aureus) [µg/mL],MIC90 (Klebsiella pneumoniae) [µg/mL],MIC90 (Pseudomonas aeruginosa) [µg/mL],MIC90 (Candida albicans) [µg/mL],MIC90 (Candida parapsilosis) [µg/mL],MIC90 (Aspergillus niger) [µg/mL],MIC90 (Cryptococcus neoformans) [µg/mL]
Cc1ccc(C2NC(c3ccc(C)cc3)C3C(=NO)C2C(c2ccc(C)cc2)NC3c2ccc(C)cc2)cc1 (centres undefined),> 128,> 128,> 128,32,64,32,> 128,> 128
CON=C1C2C(c3cccc(Cl)c3)NC(c3cccc(Cl)c3)C1C(c1cccc(Cl)c1)NC2c1cccc(Cl)c1 (centres undefined),> 128,> 128,64,> 128,> 128,> 128,64,> 128
CON=C1C2C(c3ccc(OC)cc3)NC(c3ccc(OC)cc3)C1C(c1ccc(OC)cc1)NC2c1ccc(OC)cc1 (centres undefined),64,32,> 128,16,> 128,128,16,16
CCc1ccc(C2NC(c3ccc(CC)cc3)C3C(=NOC)C2C(c2ccc(CC)cc2)NC3c2ccc(CC)cc2)cc1 (centres undefined),> 128,> 128,64,32,128,32,> 128,> 128
CC(C)c1ccc(C2NC(c3ccc(C(C)C)cc3)C3C(=NO)C2C(c2ccc(C(C)C)cc2)NC3c2ccc(C(C)C)cc2)cc1 (centres undefined),> 128,128,128,16,> 128,32,> 128,> 128
CON=C1C2C(c3ccc(C(C)C)cc3)NC(c3ccc(C(C)C)cc3)C1C(c1ccc(C(C)C)cc1)NC2c1ccc(C(C)C)cc1 (centres undefined),> 128,128,128,16,128,8,128,> 128
C=CCOc1ccc(C2NC(c3ccc(OCC=C)cc3)C3C(=NOC)C2C(c2ccc(OCC=C)cc2)NC3c2ccc(OCC=C)cc2)cc1 (centres undefined),64,> 128,16,64,> 128,32,64,> 128
COc1cccc(C2NC(c3cccc(OC)c3)C3C(=NO)C2C(c2cccc(OC)c2)NC3c2cccc(OC)c2)c1 (centres undefined),> 128,> 128,> 128,128,> 128,> 128,64,> 128
CON=C1C2C(c3ccccc3Cl)NC(c3ccccc3Cl)C1C(c1ccccc1Cl)NC2c1ccccc1Cl (centres undefined),> 128,16,4,16,16,> 128,2,16
CON=C1C2C(c3ccc(Br)cc3)NC(c3ccc(Br)cc3)C1C(c1ccc(Br)cc1)NC2c1ccc(Br)cc1 (centres undefined),64,> 128,> 128,> 128,> 128,16,> 128,> 128
CON=C1C2C(c3ccccc3)NC(c3ccccc3)C1C(c1ccccc1)NC2c1ccccc1 (centres undefined),> 128,> 128,> 128,128,128,> 128,> 128,> 128
ON=C1C2C(c3ccccc3F)NC(c3ccccc3F)C1C(c1ccccc1F)NC2c1ccccc1F (centres undefined),64,> 128,32,16,32,64,4,> 128
ON=C1C2C(c3cccc(Oc4ccccc4)c3)NC(c3cccc(Oc4ccccc4)c3)C1C(c1cccc(Oc3ccccc3)c1)NC2c1cccc(Oc2ccccc2)c1 (centres undefined),> 128,> 128,> 128,> 128,128,128,> 128,> 128
